# ChEMBL document CHEMBL1128486, “Farnesyl diphosphate-based inhibitors of Ras farnesyl protein transferase” (J Med Chem, 1995)
# pIC50: −log10 of the molar value.
# Target: T1, Squalene synthase (Rattus norvegicus, UniProt Q02769)
# T1 sequence (Q02769 whole entry): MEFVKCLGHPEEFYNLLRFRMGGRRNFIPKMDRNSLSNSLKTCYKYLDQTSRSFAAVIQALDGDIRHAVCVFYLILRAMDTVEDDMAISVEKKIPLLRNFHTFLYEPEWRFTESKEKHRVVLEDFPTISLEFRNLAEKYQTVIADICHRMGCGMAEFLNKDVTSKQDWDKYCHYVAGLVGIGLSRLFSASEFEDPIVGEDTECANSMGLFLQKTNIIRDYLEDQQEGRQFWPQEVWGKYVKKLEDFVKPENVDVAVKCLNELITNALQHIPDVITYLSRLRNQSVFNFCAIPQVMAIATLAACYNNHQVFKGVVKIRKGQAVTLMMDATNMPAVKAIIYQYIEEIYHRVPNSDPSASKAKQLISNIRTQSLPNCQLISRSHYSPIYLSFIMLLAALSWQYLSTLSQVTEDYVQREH
# Test: Inhibition of squalene synthase
# Settings: read-out: I50
# Summary of the method: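 Squalene synthetase was prepared from rat liver microsomes and used for I50 determination.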
row,pIC50,SMILES
1,3.29,CC(C)=CCC/C(C)=C/CC/C(C)=C/CNC(=O)C(CP(=O)(O)O)C(=O)O (centres undefined)

# Target: Protein farnesyltransferase (Sus scrofa)
# Test: Inhibition of pig brain farnesyl transferase
# Settings: read-out: I50
row,pIC50,SMILES
1,7.12,CC(C)=CCC/C(C)=C/CC/C(C)=C/CNC(=O)C(CP(=O)(O)O)C(=O)O (centres undefined)

# Target: Protein farnesyltransferase (Sus scrofa)
# Test: Inhibition of pig brain farnesyl transferase
# Settings: read-out: I50
# Remark: another data set of the same source
row,pIC50,SMILES
1,5.34,CC(C)=CCC/C(C)=C/CC/C(C)=C/CNC(=O)CCP(=O)(O)O
2,4.38,CC(C)=CCC/C(C)=C/CC/C(C)=C/CNC(=O)CP(=O)(O)O
3,3.94,CC(C)=CCC/C(C)=C/CC/C(C)=C/CNC(=O)CC(=O)O

# Target: Mevalonate kinase (Rattus norvegicus, UniProt P17256)
# Test: Inhibition of mevalonate kinase
# Settings: read-out: I50
# Summary of the method: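 Mevalonate kinase was purified to homogeneity from rat liver and used for inhibition measurement.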
# Sequence of Mevalonate kinase (P17256 whole entry): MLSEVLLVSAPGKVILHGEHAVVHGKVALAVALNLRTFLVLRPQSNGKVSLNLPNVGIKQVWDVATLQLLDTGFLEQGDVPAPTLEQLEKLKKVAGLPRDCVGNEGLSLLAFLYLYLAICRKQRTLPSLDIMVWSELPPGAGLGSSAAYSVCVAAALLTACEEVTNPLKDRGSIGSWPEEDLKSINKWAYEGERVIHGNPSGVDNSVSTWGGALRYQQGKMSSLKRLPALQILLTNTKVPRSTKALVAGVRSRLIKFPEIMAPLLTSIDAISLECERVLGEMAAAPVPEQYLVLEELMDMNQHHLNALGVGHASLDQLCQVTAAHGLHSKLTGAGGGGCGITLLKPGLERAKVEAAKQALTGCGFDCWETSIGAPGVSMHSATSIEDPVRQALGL
row,pIC50,SMILES
1,< 3.70,CC(C)=CCC/C(C)=C/CC/C(C)=C/CNC(=O)C(CP(=O)(O)O)C(=O)O (centres undefined)

# Target: Protein farnesyltransferase (Sus scrofa)
# Test: Inhibition of pig brain farnesyl transferase
# Settings: read-out: I50
# Remark: another data set of the same source
row,SMILES,pIC50
1,CC(C)=CCC/C(C)=C/CC/C(C)=C/CNC(=O)CCC(=O)O,3.66
2,CC(C)=CCC/C(C)=C/CC/C(C)=C/C(=O)N[C@@H](CCC(=O)O)C(=O)O,4.94
3,CC(C)=CCC/C(C)=C/CC/C(C)=C/CCNC(=O)C(CP(=O)(O)O)C(=O)O (centres undefined),4.75
4,CC(C)=CCC/C(C)=C/CC/C(C)=C/C(=O)N[C@H](CC(=O)O)C(=O)O,4.60
5,CC(C)=CCC/C(C)=C/CCC(C)(C)CCNC(=O)C(CP(=O)(O)O)C(=O)O (centres undefined),4.26
6,CC(C)=CCC/C(C)=C/CC/C(C)=C/C(=O)N[C@H](CCC(=O)O)C(=O)O,4.52
7,CC(C)=CCC/C(C)=C/CC/C(C)=C/C(=O)N[C@@H](CC(=O)O)C(=O)O,4.90

# Other lines, results leading:
row,pIC50,SMILES
1,6.60,CC(C)=CCC/C(C)=C/CC/C(C)=C/C(=O)N[C@@H](CP(=O)(O)O)C(=O)O
2,5.05,CCCCCCCCCCCCNC(=O)C(CP(=O)(O)O)C(=O)O (centres undefined)
3,5.77,CC(C)=CCC/C(C)=C/CC/C(C)=C/CC(=O)N[C@@H](CP(=O)(O)O)C(=O)O
4,7.30,CC(C)=CCC/C(C)=C/CC/C(C)=C/CC(=O)N[C@H](CP(=O)(O)O)C(=O)O
5,6.30,CC(C)=CCC/C(C)=C/CC/C(C)=C/C(=O)N[C@H](CP(=O)(O)O)C(=O)O
6,6.28,CC(C)=CCC/C(C)=C/CC/C(C)=C/CN(C)C(=O)C(CP(=O)(O)O)C(=O)O (centres undefined)
